Results taken from ChEMBL document CHEMBL1221219, “Selective blockade of 2-arachidonoylglycerol hydrolysis produces cannabinoid behavioral effects” (Nat Chem Biol, 2009).
Active and inactive are the calls of the source. The calls are words filed in the database; no cut-off is given here.

Key:
Mus musculus [1] = assay: Induction of hypothermia in C57B1/6J mouse at 16 mg/kg, ip pretreated with rimonabant; type: functional, organism-based; design: dose 16 mg/kg
How it was run: (§1)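 Male C57Bl/6J mice, 6-8 weeks, 20-26 g, given 16 mg kg^-1 i.p. in 4:1 v/v PEG300:Tween80 at 4 μl g^-1; vehicle controls received PEG300:Tween80 alone. Cannabinoid effects were scored in the tetrad test.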

[2] = biological target: T1, Diacylglycerol lipase-alpha (Homo sapiens) (UniProt Q9Y4D2); assay: Inhibition of recombinant DAGLalpha expressed in HEK293 cells assessed as hydrolysis of 1-stearoyl-2-arachidonoyl-glycerol to 2-AG at 10 uM after 30 mins by LC-MS method; type: cell-based
T1 sequence (whole entry): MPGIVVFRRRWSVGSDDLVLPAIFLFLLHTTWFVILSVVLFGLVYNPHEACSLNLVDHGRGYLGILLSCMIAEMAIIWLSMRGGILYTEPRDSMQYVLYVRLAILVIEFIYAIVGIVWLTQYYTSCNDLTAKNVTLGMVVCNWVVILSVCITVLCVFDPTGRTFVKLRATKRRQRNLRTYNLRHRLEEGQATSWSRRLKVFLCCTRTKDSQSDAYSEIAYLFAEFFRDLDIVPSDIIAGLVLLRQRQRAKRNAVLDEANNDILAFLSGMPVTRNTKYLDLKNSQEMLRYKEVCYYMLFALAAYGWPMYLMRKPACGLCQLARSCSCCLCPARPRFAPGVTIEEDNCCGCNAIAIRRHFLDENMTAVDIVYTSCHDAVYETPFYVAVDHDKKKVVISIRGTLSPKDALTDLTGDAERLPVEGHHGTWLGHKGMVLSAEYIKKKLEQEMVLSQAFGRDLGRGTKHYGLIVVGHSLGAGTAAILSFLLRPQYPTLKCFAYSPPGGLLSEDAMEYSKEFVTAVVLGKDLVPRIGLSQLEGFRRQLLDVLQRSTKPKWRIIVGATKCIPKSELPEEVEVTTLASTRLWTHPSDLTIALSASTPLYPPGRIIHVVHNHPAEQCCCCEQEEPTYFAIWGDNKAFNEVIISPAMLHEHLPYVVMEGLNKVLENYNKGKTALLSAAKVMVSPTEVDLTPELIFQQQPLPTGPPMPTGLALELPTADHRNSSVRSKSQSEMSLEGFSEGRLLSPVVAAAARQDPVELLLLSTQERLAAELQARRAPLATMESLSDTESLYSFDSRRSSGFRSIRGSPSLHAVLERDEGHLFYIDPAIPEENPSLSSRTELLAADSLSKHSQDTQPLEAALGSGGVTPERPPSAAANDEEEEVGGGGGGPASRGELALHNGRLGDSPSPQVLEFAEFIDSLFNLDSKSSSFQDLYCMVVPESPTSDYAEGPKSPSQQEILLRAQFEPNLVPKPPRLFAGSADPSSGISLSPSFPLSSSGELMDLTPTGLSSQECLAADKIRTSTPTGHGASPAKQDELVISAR

Mus musculus [3] = assay: Change in 2-AG levels in intraperitoneally dosed C57B1/6J mouse brain by LC-MS; type: functional, organism-based
How it was run: (§2)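 Male C57Bl/6J mice given 4, 8, 16 or 40 mg kg^-1 i.p. in 4:1 PEG300:Tween80 at 4 μl g^-1, or vehicle, and killed after 4 h. Whole-brain lipids were quantified by LC-MS.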

Mus musculus [4] = assay: Change in monopalmitoylglycerol levels in intraperitoneally dosed C57B1/6J mouse brain by LC-MS; type: functional, organism-based; how it was run: as §2
Mus musculus [5] = assay: Inhibition of TPP2 in C57B1/6J mouse brain membrane at 16 mg/kg, ip after 4 hrs by competitive activity-based protein profiling-MudPIT method; type: functional, organism-based; design: dose 16 mg/kg
How it was run: (§3)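 After i.p. dosing in 4:1 PEG300:Tween80, male C57Bl/6J mice were killed at 4 h. Brain membrane proteomes from treated and vehicle mice were labelled with FP-biotin. Labelled proteins were enriched on avidin, digested on-bead with trypsin and analysed by multidimensional LC-MS. Proteins were identified by SEQUEST, and dosed samples were compared with vehicle.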

Mus musculus [6] = assay: Antinociceptive activity against formalin-induced pain in C57B1/6J mouse assessed as paw lifting or licking during early phase (0 to 10 mins) at 40 m/kg, po administered 2 hrs before formalin challenge pretreated with rimonabant; type: functional, organism-based
Mus musculus [7] = assay: Inhibition of AADACL1 in C57B1/6J mouse brain membrane at 16 mg/kg, ip after 4 hrs by competitive activity-based protein profiling-MudPIT method; type: functional, organism-based; design: dose 16 mg/kg
How it was run: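 Mice were dosed 16 mg kg^-1 i.p. or vehicle and killed at 4 h. Brain membrane proteomes were labelled with FP-biotin, avidin-enriched, trypsin-digested on bead, analysed by multidimensional LC-MS and identified by SEQUEST.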

Mus musculus [8] = assay: Inhibition of PNPLA8 in C57B1/6J mouse brain membrane at 16 mg/kg, ip after 4 hrs by competitive activity-based protein profiling-MudPIT method; type: functional, organism-based; design: dose 16 mg/kg; how it was run: as §3
Mus musculus [9] = assay: Inhibition of PRCP in C57B1/6J mouse brain membrane at 16 mg/kg, ip after 4 hrs by competitive activity-based protein profiling-MudPIT method; type: functional, organism-based; design: dose 16 mg/kg; how it was run: as §3
Mus musculus [10] = assay: Inhibition of MAGL in C57B1/6J mouse brain membrane assessed as increase in 2-AG level at 16 mg/kg, ip upto 24 hrs by competitive activity-based protein profiling method relative to control; type: functional; conditions: route intraperitoneal
How it was run: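 Male C57Bl/6J mice dosed i.p. in 4:1 v/v PEG300:Tween80, with vehicle controls; killed at set times (0.5-24 h, or 4 h). Brain membrane 2-AG hydrolysis measured by LC-MS substrate assay, and brain 2-AG measured by lipid LC-MS, relative to vehicle.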

Mus musculus [11] = assay: Induction of hypomotility in CB1 receptor deficient C57B1/6J mouse at 16 mg/kg, ip; type: functional, organism-based; design: dose 16 mg/kg; how it was run: as §1
Mus musculus [12] = assay: Change in palmitic acid in intraperitoneally dosed C57B1/6J mouse brain by LC-MS; type: functional, organism-based; how it was run: as §2
Mus musculus [13] = assay: Effect on interstitial level of AEA in C57B1/6 mouse nucleus accumbens at 10 mg/kg, ip by following neuronal depolarization by microdialysis; type: functional, organism-based; design: dose 10 mg/kg
How it was run: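 In vivo microdialysis from nucleus accumbens of C57Bl/6 mice after 10 mg kg^-1 i.p. Drug was given 1 h before neuronal depolarization, and interstitial AEA and 2-AG were measured in the dialysate.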

## O=C(Oc1ccc([N+](=O)[O-])cc1)N1CCC(C(O)(c2ccc3c(c2)OCO3)c2ccc3c(c2)OCO3)CC1
Mus musculus [1]
  Activity: inactive
[2]
  inhibition: inactive
Mus musculus [3]
  Activity: inactive
Mus musculus [4]
  Activity: inactive
Mus musculus [5]
  inhibition: inactive
Mus musculus [6]
  Activity: inactive
Mus musculus [7]
  inhibition: inactive
Mus musculus [8]
  inhibition: inactive
Mus musculus [9]
  inhibition: inactive
Mus musculus [10]
  inhibition in vivo at 16 mg/kg: > 80%
Mus musculus [11]
  Activity: inactive
Mus musculus [12]
  Activity: inactive
Mus musculus [13]
  Activity: inactive
